# Publication PMC10238246 (Medicinal Chemistry Research, 2023)
# Legend:
# mouse formalin model = mouse formalin model of acute and persistent pain; type: in vivo; conditions: 200 mg/kg i.p., positive control
# In short: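 Mouse formalin model: test compounds given s.c. (10, 30, 60 mg/kg) or i.p. (30 mg/kg) to maximise exposure. The positive control was a reference analgesic at 200 mg/kg i.p. Formalin-induced flinches were counted over 65 min. Plasma and brain levels were sampled at study end (~90 min post-dose), and free plasma level was estimated from plasma protein binding.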
# mouse rotarod assay = experiment: mouse rotarod assay; type: in vivo; conditions: dose of 200 mg/kg
smiles,measurement,setting,value
NCC1(CC(=O)O)CCCCC1 [Gabapentin],efficacy in the formalin model (number of flinches),mouse formalin model,Efficacy was seen
same,behavioral side effects,mouse rotarod assay,"behavioral side effects (i.e., sedation)"
